ChEMBL document CHEMBL1155459, “On-bead screening of a combinatorial fumaric acid derived peptide library yields antiplasmodial cysteine protease inhibitors with unusual peptide sequences” (J Med Chem, 2009)
Peptide text beside a SMILES is read from it.

Tests used:
[1] = molecular target: Rhodesain (Trypanosoma brucei rhodesiense) (UniProt Q95PM0); assay: Inhibition of Trypanosoma brucei rhodesiense rhodesain after 12 hrs by fluorescence spectroscopy-based on-bead assay; set-up: concentration or dose not given beside the values; settings: concentration not given here
In short: (§1)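 Library members on resin (PEGA, theoretical loading 0.40 mmol/g; added as DMSO suspension, 0.64 mM final inhibitor) preincubated with enzyme 12 h, then Cbz-Phe-Arg-AMC 40 μM added; AMC release followed by fluorescence (ex 380/em 460 nm). Kinetics compared with inhibitor-free amino-PEGA resin.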

[2] = Inhibition of Plasmodium falciparum falcipain-2 after 12 hrs by fluorescence spectroscopy-based on-bead assay; set-up: concentration or dose not given beside the values; settings: concentration not given here; in short: as §1

Sequence of Rhodesain (Trypanosoma brucei rhodesiense) (Q95PM0 1-450): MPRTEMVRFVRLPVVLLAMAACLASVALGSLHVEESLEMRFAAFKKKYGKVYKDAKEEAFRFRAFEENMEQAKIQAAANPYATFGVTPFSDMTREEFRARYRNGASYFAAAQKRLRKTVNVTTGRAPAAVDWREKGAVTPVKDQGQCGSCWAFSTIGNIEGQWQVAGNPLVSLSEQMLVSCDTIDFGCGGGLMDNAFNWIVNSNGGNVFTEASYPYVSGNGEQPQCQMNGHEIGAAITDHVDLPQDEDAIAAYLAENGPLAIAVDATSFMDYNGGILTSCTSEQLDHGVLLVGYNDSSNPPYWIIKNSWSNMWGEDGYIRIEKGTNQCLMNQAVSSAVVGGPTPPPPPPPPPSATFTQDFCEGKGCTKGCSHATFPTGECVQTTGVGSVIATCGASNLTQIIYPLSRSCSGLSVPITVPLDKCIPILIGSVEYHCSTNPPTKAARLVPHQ

SMILES: CC(C)[C@H](NC(=O)[C@H](C)NC(=O)[C@@H](NC(=O)[C@H](Cc1ccccc1)NC(=O)/C=C/C(=O)N[C@@H](C)C(=O)NCC(=O)N[C@@H](Cc1ccccc1)C(=O)O)C1CCCCC1)C(N)=O (HELM PEPTIDE1{[C[C@H](NC(=O)/C=C/C(=O)[*:2])C(=O)NCC(=O)N[C@@H](Cc1ccccc1)C(=O)O].F.[O=C([C@@H](N[*:1])C1CCCCC1)[*:2]].A.V.[am]}$$$$V2.0)
- inhibition [1]: 21%
- inhibition [2]: 29%

SMILES: CC(C)C[C@H](NC(=O)[C@@H](NC(=O)[C@H](Cc1ccccc1)NC(=O)/C=C/C(=O)N[C@@H](C)C(=O)NCC(=O)N[C@@H](Cc1ccccc1)C(=O)O)C1CCCCC1)C(=O)N[C@H](C(N)=O)C(C)C (HELM PEPTIDE1{[C[C@H](NC(=O)/C=C/C(=O)[*:2])C(=O)NCC(=O)N[C@@H](Cc1ccccc1)C(=O)O].F.[O=C([C@@H](N[*:1])C1CCCCC1)[*:2]].L.V.[am]}$$$$V2.0)
- inhibition [1]: 49%
- inhibition [2]: 56%

SMILES: CC(C)[C@H](NC(=O)[C@@H](NC(=O)[C@@H](NC(=O)[C@H](Cc1ccccc1)NC(=O)/C=C/C(=O)N[C@@H](C)C(=O)NCC(=O)N[C@@H](Cc1ccccc1)C(=O)O)C1CCCCC1)C(C)C)C(N)=O (HELM PEPTIDE1{[C[C@H](NC(=O)/C=C/C(=O)[*:2])C(=O)NCC(=O)N[C@@H](Cc1ccccc1)C(=O)O].F.[O=C([C@@H](N[*:1])C1CCCCC1)[*:2]].V.V.[am]}$$$$V2.0)
- inhibition [1]: 49%
- inhibition [2]: 45%

SMILES: CC(C)[C@H](NC(=O)[C@H](C)NC(=O)[C@@H](NC(=O)[C@H](Cc1ccccc1)NC(=O)/C=C/C(=O)N[C@@H](C)C(=O)NCC(=O)N[C@@H](Cc1ccccc1)C(=O)O)c1ccccc1)C(N)=O (HELM PEPTIDE1{[C[C@H](NC(=O)/C=C/C(=O)[*:2])C(=O)NCC(=O)N[C@@H](Cc1ccccc1)C(=O)O].F.[Phg].A.V.[am]}$$$$V2.0)
- inhibition [1]: 47%
- inhibition [2]: 34%

SMILES: CC(C)C[C@H](NC(=O)[C@@H](NC(=O)[C@H](Cc1ccccc1)NC(=O)/C=C/C(=O)N[C@@H](C)C(=O)NCC(=O)N[C@@H](Cc1ccccc1)C(=O)O)c1ccccc1)C(=O)N[C@H](C(N)=O)C(C)C (HELM PEPTIDE1{[C[C@H](NC(=O)/C=C/C(=O)[*:2])C(=O)NCC(=O)N[C@@H](Cc1ccccc1)C(=O)O].F.[Phg].L.V.[am]}$$$$V2.0)
- inhibition [1]: 68%
- inhibition [2]: 53%

SMILES: CC(C)[C@H](NC(=O)[C@@H](NC(=O)[C@@H](NC(=O)[C@H](Cc1ccccc1)NC(=O)/C=C/C(=O)N[C@@H](C)C(=O)NCC(=O)N[C@@H](Cc1ccccc1)C(=O)O)c1ccccc1)C(C)C)C(N)=O (HELM PEPTIDE1{[C[C@H](NC(=O)/C=C/C(=O)[*:2])C(=O)NCC(=O)N[C@@H](Cc1ccccc1)C(=O)O].F.[Phg].V.V.[am]}$$$$V2.0)
- inhibition [1]: 77%
- inhibition [2]: 58%

SMILES: CC(C)[C@H](NC(=O)[C@H](C)NC(=O)[C@H](Cc1ccccc1)NC(=O)[C@H](CC(N)=O)NC(=O)/C=C/C(=O)N[C@@H](C)C(=O)NCC(=O)N[C@@H](Cc1ccccc1)C(=O)O)C(N)=O (HELM PEPTIDE1{[C[C@H](NC(=O)/C=C/C(=O)[*:2])C(=O)NCC(=O)N[C@@H](Cc1ccccc1)C(=O)O].N.F.A.V.[am]}$$$$V2.0)
- inhibition [1]: 47%
- inhibition [2]: 25%

SMILES: CC(C)C[C@H](NC(=O)[C@H](Cc1ccccc1)NC(=O)[C@H](CC(N)=O)NC(=O)/C=C/C(=O)N[C@@H](C)C(=O)NCC(=O)N[C@@H](Cc1ccccc1)C(=O)O)C(=O)N[C@H](C(N)=O)C(C)C (HELM PEPTIDE1{[C[C@H](NC(=O)/C=C/C(=O)[*:2])C(=O)NCC(=O)N[C@@H](Cc1ccccc1)C(=O)O].N.F.L.V.[am]}$$$$V2.0)
- inhibition [1]: 64%
- inhibition [2]: 58%

SMILES: CC(C)[C@H](NC(=O)[C@@H](NC(=O)[C@H](Cc1ccccc1)NC(=O)[C@H](CC(N)=O)NC(=O)/C=C/C(=O)N[C@@H](C)C(=O)NCC(=O)N[C@@H](Cc1ccccc1)C(=O)O)C(C)C)C(N)=O (HELM PEPTIDE1{[C[C@H](NC(=O)/C=C/C(=O)[*:2])C(=O)NCC(=O)N[C@@H](Cc1ccccc1)C(=O)O].N.F.V.V.[am]}$$$$V2.0)
- inhibition [1]: 53%
- inhibition [2]: 54%

SMILES: CC[C@H](C)[C@H](NC(=O)[C@H](CC(N)=O)NC(=O)/C=C/C(=O)N[C@@H](C)C(=O)NCC(=O)N[C@@H](Cc1ccccc1)C(=O)O)C(=O)N[C@@H](C)C(=O)N[C@H](C(N)=O)C(C)C (HELM PEPTIDE1{[C[C@H](NC(=O)/C=C/C(=O)[*:2])C(=O)NCC(=O)N[C@@H](Cc1ccccc1)C(=O)O].N.I.A.V.[am]}$$$$V2.0)
- inhibition [1]: 17%
- inhibition [2]: 38%

SMILES: CC[C@H](C)[C@H](NC(=O)[C@H](CC(N)=O)NC(=O)/C=C/C(=O)N[C@@H](C)C(=O)NCC(=O)N[C@@H](Cc1ccccc1)C(=O)O)C(=O)N[C@@H](CC(C)C)C(=O)N[C@H](C(N)=O)C(C)C (HELM PEPTIDE1{[C[C@H](NC(=O)/C=C/C(=O)[*:2])C(=O)NCC(=O)N[C@@H](Cc1ccccc1)C(=O)O].N.I.L.V.[am]}$$$$V2.0)
- inhibition [1]: 60%
- inhibition [2]: 47%

SMILES: CC[C@H](C)[C@H](NC(=O)[C@H](CC(N)=O)NC(=O)/C=C/C(=O)N[C@@H](C)C(=O)NCC(=O)N[C@@H](Cc1ccccc1)C(=O)O)C(=O)N[C@H](C(=O)N[C@H](C(N)=O)C(C)C)C(C)C (HELM PEPTIDE1{[C[C@H](NC(=O)/C=C/C(=O)[*:2])C(=O)NCC(=O)N[C@@H](Cc1ccccc1)C(=O)O].N.I.V.V.[am]}$$$$V2.0)
- inhibition [1]: 21%
- inhibition [2]: 33%

SMILES: CC(C)C[C@H](NC(=O)[C@H](CC(N)=O)NC(=O)/C=C/C(=O)N[C@@H](C)C(=O)NCC(=O)N[C@@H](Cc1ccccc1)C(=O)O)C(=O)N[C@@H](C)C(=O)N[C@H](C(N)=O)C(C)C (HELM PEPTIDE1{[C[C@H](NC(=O)/C=C/C(=O)[*:2])C(=O)NCC(=O)N[C@@H](Cc1ccccc1)C(=O)O].N.L.A.V.[am]}$$$$V2.0)
- inhibition [1]: 42%
- inhibition [2]: 33%

SMILES: CC(C)C[C@H](NC(=O)[C@H](CC(N)=O)NC(=O)/C=C/C(=O)N[C@@H](C)C(=O)NCC(=O)N[C@@H](Cc1ccccc1)C(=O)O)C(=O)N[C@@H](CC(C)C)C(=O)N[C@H](C(N)=O)C(C)C (HELM PEPTIDE1{[C[C@H](NC(=O)/C=C/C(=O)[*:2])C(=O)NCC(=O)N[C@@H](Cc1ccccc1)C(=O)O].N.L.L.V.[am]}$$$$V2.0)
- inhibition [1]: 59%
- inhibition [2]: 57%

SMILES: CC(C)C[C@H](NC(=O)[C@H](CC(N)=O)NC(=O)/C=C/C(=O)N[C@@H](C)C(=O)NCC(=O)N[C@@H](Cc1ccccc1)C(=O)O)C(=O)N[C@H](C(=O)N[C@H](C(N)=O)C(C)C)C(C)C (HELM PEPTIDE1{[C[C@H](NC(=O)/C=C/C(=O)[*:2])C(=O)NCC(=O)N[C@@H](Cc1ccccc1)C(=O)O].N.L.V.V.[am]}$$$$V2.0)
- inhibition [1]: 50%
- inhibition [2]: 43%

SMILES: CC(C)[C@H](NC(=O)[C@H](C)NC(=O)[C@@H](NC(=O)[C@H](CC(N)=O)NC(=O)/C=C/C(=O)N[C@@H](C)C(=O)NCC(=O)N[C@@H](Cc1ccccc1)C(=O)O)C1CCCCC1)C(N)=O (HELM PEPTIDE1{[C[C@H](NC(=O)/C=C/C(=O)[*:2])C(=O)NCC(=O)N[C@@H](Cc1ccccc1)C(=O)O].N.[O=C([C@@H](N[*:1])C1CCCCC1)[*:2]].A.V.[am]}$$$$V2.0)
- inhibition [1]: 36%
- inhibition [2]: 45%

SMILES: CC(C)C[C@H](NC(=O)[C@@H](NC(=O)[C@H](CC(N)=O)NC(=O)/C=C/C(=O)N[C@@H](C)C(=O)NCC(=O)N[C@@H](Cc1ccccc1)C(=O)O)C1CCCCC1)C(=O)N[C@H](C(N)=O)C(C)C (HELM PEPTIDE1{[C[C@H](NC(=O)/C=C/C(=O)[*:2])C(=O)NCC(=O)N[C@@H](Cc1ccccc1)C(=O)O].N.[O=C([C@@H](N[*:1])C1CCCCC1)[*:2]].L.V.[am]}$$$$V2.0)
- inhibition [1]: 66%
- inhibition [2]: 40%

SMILES: CC(C)[C@H](NC(=O)[C@@H](NC(=O)[C@@H](NC(=O)[C@H](CC(N)=O)NC(=O)/C=C/C(=O)N[C@@H](C)C(=O)NCC(=O)N[C@@H](Cc1ccccc1)C(=O)O)C1CCCCC1)C(C)C)C(N)=O (HELM PEPTIDE1{[C[C@H](NC(=O)/C=C/C(=O)[*:2])C(=O)NCC(=O)N[C@@H](Cc1ccccc1)C(=O)O].N.[O=C([C@@H](N[*:1])C1CCCCC1)[*:2]].V.V.[am]}$$$$V2.0)
- inhibition [1]: 50%
- inhibition [2]: 62%

SMILES: CC(C)[C@H](NC(=O)[C@H](C)NC(=O)[C@@H](NC(=O)[C@H](CC(N)=O)NC(=O)/C=C/C(=O)N[C@@H](C)C(=O)NCC(=O)N[C@@H](Cc1ccccc1)C(=O)O)c1ccccc1)C(N)=O (HELM PEPTIDE1{[C[C@H](NC(=O)/C=C/C(=O)[*:2])C(=O)NCC(=O)N[C@@H](Cc1ccccc1)C(=O)O].N.[Phg].A.V.[am]}$$$$V2.0)
- inhibition [1]: 44%
- inhibition [2]: 35%

SMILES: CC(C)C[C@H](NC(=O)[C@@H](NC(=O)[C@H](CC(N)=O)NC(=O)/C=C/C(=O)N[C@@H](C)C(=O)NCC(=O)N[C@@H](Cc1ccccc1)C(=O)O)c1ccccc1)C(=O)N[C@H](C(N)=O)C(C)C (HELM PEPTIDE1{[C[C@H](NC(=O)/C=C/C(=O)[*:2])C(=O)NCC(=O)N[C@@H](Cc1ccccc1)C(=O)O].N.[Phg].L.V.[am]}$$$$V2.0)
- inhibition [1]: 55%
- inhibition [2]: 55%

SMILES: CC(C)[C@H](NC(=O)[C@@H](NC(=O)[C@@H](NC(=O)[C@H](CC(N)=O)NC(=O)/C=C/C(=O)N[C@@H](C)C(=O)NCC(=O)N[C@@H](Cc1ccccc1)C(=O)O)c1ccccc1)C(C)C)C(N)=O (HELM PEPTIDE1{[C[C@H](NC(=O)/C=C/C(=O)[*:2])C(=O)NCC(=O)N[C@@H](Cc1ccccc1)C(=O)O].N.[Phg].V.V.[am]}$$$$V2.0)
- inhibition [1]: 37%
- inhibition [2]: 51%

SMILES: CC(C)[C@H](NC(=O)[C@H](C)NC(=O)[C@H](Cc1ccccc1)NC(=O)[C@H](CCC(N)=O)NC(=O)/C=C/C(=O)N[C@@H](C)C(=O)NCC(=O)N[C@@H](Cc1ccccc1)C(=O)O)C(N)=O (HELM PEPTIDE1{[C[C@H](NC(=O)/C=C/C(=O)[*:2])C(=O)NCC(=O)N[C@@H](Cc1ccccc1)C(=O)O].Q.F.A.V.[am]}$$$$V2.0)
- inhibition [1]: 30%
- inhibition [2]: 25%
